Assay results reported in ChEMBL document CHEMBL2331476, “A novel semisynthetic flavonoid 7-O-galloyltaxifolin upregulates heme oxygenase-1 in RAW264.7 cells via MAPK/Nrf2 pathway” (J Med Chem, 2013).
Activity calls are given as the source filed them. No cut-off for these calls is given here.

Tests used:
Assay type in all cases: cell-based
[1] = biological target: Mitogen-activated protein kinase 1 (Mus musculus) (UniProt P63085); assay: Activation of ERK2 in mouse RAW264.7 cells assessed as phosphorylation at Thr185/Tyr187 at 50 uM after 30 mins by Western blotting analysis
In short: (§1)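 RAW264.7 cells (passage 5-25) seeded at 1 × 10⁵ cells/cm², serum-starved overnight, then exposed in serum-free medium for 30 min to 3 h; 0.1% DMSO vehicle; 75 ng/mL EGF for 30 min as positive control. Whole-cell lysates (20 μg/lane) on 10% SDS-PAGE, blotted for phospho-ERK1 (Thr202/Tyr204), phospho-ERK2 (Thr185/Tyr187) and total ERK1/2, chemiluminescent detection.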

[2] = biological target: T1, Nuclear factor erythroid 2-related factor 2 (Mus musculus) (UniProt Q60795); assay: Activation of Nrf2 in mouse RAW264.7 cells assessed as upregulation of HO1 protein expression at 50 uM after 6 hrs by Western blotting analysis
T1 sequence (whole entry): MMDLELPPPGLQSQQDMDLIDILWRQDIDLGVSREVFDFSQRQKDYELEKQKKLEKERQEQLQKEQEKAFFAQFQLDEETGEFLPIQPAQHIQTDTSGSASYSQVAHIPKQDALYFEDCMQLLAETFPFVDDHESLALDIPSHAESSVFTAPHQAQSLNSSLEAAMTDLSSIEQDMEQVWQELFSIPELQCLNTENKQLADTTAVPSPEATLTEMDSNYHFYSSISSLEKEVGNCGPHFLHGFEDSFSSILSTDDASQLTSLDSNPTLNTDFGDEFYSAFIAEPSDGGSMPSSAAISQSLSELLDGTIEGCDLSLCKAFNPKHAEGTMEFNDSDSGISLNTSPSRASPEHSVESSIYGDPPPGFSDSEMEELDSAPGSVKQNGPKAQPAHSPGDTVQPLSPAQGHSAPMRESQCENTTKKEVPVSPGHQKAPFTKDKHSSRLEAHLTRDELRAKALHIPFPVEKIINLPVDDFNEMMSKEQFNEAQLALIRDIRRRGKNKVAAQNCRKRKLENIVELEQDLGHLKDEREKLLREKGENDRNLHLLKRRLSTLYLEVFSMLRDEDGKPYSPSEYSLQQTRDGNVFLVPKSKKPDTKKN
In short: (§2)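 HO-1 protein in whole-cell lysates (20 μg/lane) of serum-starved RAW264.7 cells after 6 h at 10-50 μM or 50 μM for 1-6 h in serum-free medium, 0.1% DMSO control. Chemiluminescent Western blot; HO-1 densitometry normalized to actin, mean of three experiments.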

[3] = biological target: MAP kinase p38 (Homo sapiens) (UniProt O15264+Q15759+Q16539+P53778); assay: Activation of p38MAPK in mouse RAW264.7 cells assessed as phosphorylation at Thr180/Tyr182 at 50 uM after 1 hr by Western blotting analysis
In short: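 p38 phosphorylation at Thr180/Tyr182 and total p38 probed in whole-cell lysates (35 μg/lane) of serum-starved RAW264.7 cells treated for 30 min to 4 h in serum-free medium. Positive controls were 5 μM anisomycin or 75 ng/mL EGF for 30 min. Chemiluminescent Western detection.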

[4] = biological target: T1, Nuclear factor erythroid 2-related factor 2 (Mus musculus); assay: Activation of Nrf2 in mouse RAW264.7 cells assessed as nuclear accumulation at 50 uM after 3 hrs by Western blotting analysis
In short: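 RAW264.7 cells (passage 5−25) seeded at 1 × 10⁵ cells/cm², switched to serum-free medium after 8 h, left overnight, then treated 3 h in serum-free medium; 0.1% DMSO vehicle control. Cells were swollen in hypotonic HEPES/NP-40 buffer for the cytosolic fraction and nuclei extracted in high-salt buffer. Blots loaded 30 μg/lane, Nrf2 densitometry normalized to actin, mean of three experiments.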

[5] = biological target: T1, Nuclear factor erythroid 2-related factor 2 (Mus musculus); assay: Activation of Nrf2 in mouse RAW264.7 cells assessed as induction of Hmox1 mRNA expression at 50 uM after 6 hrs by real-time PCR analysis in presence of PD98059
In short: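 Pretreatment 30 min with 0.1% DMSO, 15 μM PD98059, 15 μM SB203580 or 30 μM SP600125, then 50 μM agent for 6 h in serum-free medium. Hmox1 mRNA by TaqMan qPCR normalized to Gapdh, given as percent of agent-induced expression; mean ± SD of three experiments.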

[6] = biological target: T1, Nuclear factor erythroid 2-related factor 2 (Mus musculus); assay: Activation of Nrf2 in mouse RAW264.7 cells assessed as upregulation of Hmox1 gene expression at 25 uM after 6 hrs by real-time PCR analysis relative to GAPDH mRNA expression
In short: (§3)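 RAW264.7 cells treated 6 h in serum-free medium, 0.1% DMSO control. Total RNA (2 μg) reverse transcribed; TaqMan qPCR for Hmox1 and Gapdh, 40 cycles. Relative expression by 2^−ΔΔCT, normalized to Gapdh; mean ± SD of three experiments.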

[7] = biological target: T1, Nuclear factor erythroid 2-related factor 2 (Mus musculus); assay: Activation of Nrf2 in mouse RAW264.7 cells assessed as upregulation of Hmox1 gene expression at 10 to 50 uM after 6 hrs by real-time PCR analysis relative to GAPDH mRNA expression; in short: as §3
[8] = biological target: T1, Nuclear factor erythroid 2-related factor 2 (Mus musculus); assay: Activation of Nrf2 in mouse RAW264.7 cells assessed as nuclear accumulation at 25 uM after 3 hrs by Western blotting analysis
In short: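 Serum-starved RAW264.7 cells treated 30 min to 3 h (10-50 μM for 3 h, or 50 μM time course); 0.1% DMSO control, 50 μM quercetin positive control. Cytosolic fraction from hypotonic HEPES pH 7.9 buffer with 0.1% NP-40; nuclear fraction by 420 mM NaCl extraction. 30 μg/lane blotted for Nrf2 and actin; Nrf2/actin densitometry, mean of three experiments.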

[9] = biological target: T1, Nuclear factor erythroid 2-related factor 2 (Mus musculus); assay: Activation of Nrf2 in mouse RAW264.7 cells assessed as upregulation of HO1 protein expression at 50 uM after 1 hrs by Western blotting analysis relative to untreated control; in short: as §2
[10] = biological target: Mitogen-activated protein kinase 3 (Mus musculus) (UniProt Q63844); assay: Activation of ERK1 in mouse RAW264.7 cells assessed as phosphorylation at Thr202/Tyr204 at 50 uM after 30 mins by Western blotting analysis; in short: as §1
RAW264.7 = assay: Cytotoxicity against mouse RAW264.7 cells assessed as decreased cell viability at 50 uM after 6 hrs by MTT assay; conditions: raw264.7, 6 h
In short: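 Serum-starved RAW264.7 cells exposed 6 h at 10 or 50 μM; 0.1% DMSO control (100% viability), 1.5% Triton X-100 positive control. Cells washed and incubated 2 h at 37 °C with 0.5 mg/mL MTT in serum-free medium. Formazan dissolved in DMSO, A540 read, viability relative to DMSO-treated cells.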

[11] = biological target: Mitogen-activated protein kinase 9/10 (Mus musculus) (UniProt Q9WTU6+Q61831); assay: Activation of JNK2/3 in mouse RAW264.7 cells assessed as phosphorylation at 50 uM after 30 mins by Western blotting analysis
In short: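 Serum-starved RAW264.7 cells exposed in serum-free medium for 30 min to 4 h; 5 μM anisomycin for 30 min as positive control. Whole-cell lysates (30 μg/lane) blotted for JNKs dually phosphorylated at Thr183/Tyr185 and total JNKs, chemiluminescent detection.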

Sequence of Mitogen-activated protein kinase 1 (Mus musculus) (P63085 whole entry): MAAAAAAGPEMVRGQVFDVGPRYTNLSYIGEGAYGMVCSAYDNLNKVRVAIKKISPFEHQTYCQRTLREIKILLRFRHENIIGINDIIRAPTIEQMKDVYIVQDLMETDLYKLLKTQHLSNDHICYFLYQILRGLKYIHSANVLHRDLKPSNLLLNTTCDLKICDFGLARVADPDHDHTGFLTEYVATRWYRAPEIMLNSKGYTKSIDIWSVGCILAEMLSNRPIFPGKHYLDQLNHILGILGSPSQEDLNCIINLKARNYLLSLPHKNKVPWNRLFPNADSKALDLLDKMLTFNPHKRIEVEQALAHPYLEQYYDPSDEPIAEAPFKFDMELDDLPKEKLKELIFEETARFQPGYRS
Sequence of Mitogen-activated protein kinase 3 (Mus musculus) (Q63844 whole entry): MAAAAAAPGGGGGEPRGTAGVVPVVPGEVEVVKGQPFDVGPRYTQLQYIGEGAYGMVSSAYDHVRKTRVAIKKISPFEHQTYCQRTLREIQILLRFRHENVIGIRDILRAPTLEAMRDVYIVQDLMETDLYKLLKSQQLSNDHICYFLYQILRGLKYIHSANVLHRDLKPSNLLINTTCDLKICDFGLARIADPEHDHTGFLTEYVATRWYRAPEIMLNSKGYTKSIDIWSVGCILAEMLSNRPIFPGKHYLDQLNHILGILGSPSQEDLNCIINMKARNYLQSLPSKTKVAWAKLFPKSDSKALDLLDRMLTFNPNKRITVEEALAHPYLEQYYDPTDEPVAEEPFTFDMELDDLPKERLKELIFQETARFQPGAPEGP
Sequence of Mitogen-activated protein kinase 9/10 (Mus musculus) (Q61831 whole entry, looked up): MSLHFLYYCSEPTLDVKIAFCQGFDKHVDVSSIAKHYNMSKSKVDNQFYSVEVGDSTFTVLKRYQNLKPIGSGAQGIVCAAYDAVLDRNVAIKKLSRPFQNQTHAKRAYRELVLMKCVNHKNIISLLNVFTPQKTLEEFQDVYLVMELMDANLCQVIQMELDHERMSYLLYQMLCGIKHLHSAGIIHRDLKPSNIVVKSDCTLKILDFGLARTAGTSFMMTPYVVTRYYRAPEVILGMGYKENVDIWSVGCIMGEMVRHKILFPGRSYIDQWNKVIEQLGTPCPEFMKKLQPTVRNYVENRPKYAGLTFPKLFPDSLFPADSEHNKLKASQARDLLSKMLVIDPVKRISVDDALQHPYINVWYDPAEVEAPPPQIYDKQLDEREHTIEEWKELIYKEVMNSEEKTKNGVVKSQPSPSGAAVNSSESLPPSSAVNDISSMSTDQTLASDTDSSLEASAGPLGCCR
Sequence of Mitogen-activated protein kinase 9/10 (Mus musculus) (Q9WTU6 whole entry, looked up): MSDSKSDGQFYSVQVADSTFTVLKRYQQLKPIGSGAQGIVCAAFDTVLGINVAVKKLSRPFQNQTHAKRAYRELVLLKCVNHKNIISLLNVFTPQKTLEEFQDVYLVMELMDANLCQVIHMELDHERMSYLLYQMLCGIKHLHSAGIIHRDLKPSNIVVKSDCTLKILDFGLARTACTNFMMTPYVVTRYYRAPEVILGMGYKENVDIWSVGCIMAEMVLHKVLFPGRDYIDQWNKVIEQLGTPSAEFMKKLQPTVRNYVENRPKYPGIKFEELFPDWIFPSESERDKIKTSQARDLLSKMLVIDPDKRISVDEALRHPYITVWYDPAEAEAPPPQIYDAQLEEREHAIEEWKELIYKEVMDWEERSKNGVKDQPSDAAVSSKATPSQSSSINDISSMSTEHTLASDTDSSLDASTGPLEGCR

Structure (SMILES): O=C(Oc1cc(O)c2c(c1)O[C@H](c1ccc(O)c(O)c1)[C@@H](O)C2=O)c1cc(O)c(O)c(O)c1
- Activity [1]: Active
- fold change (FC) [2]: 2.3
- Activity [3]: Active
- Activity [4]: Active
- Activity [5]: inactive
- fold change (FC) [6]: 4.8
- Activity [7]: Dose-dependent effect
- Activity [8]: Active
- fold change (FC) [9]: 1.1
- Activity [10]: Active
- Activity (RAW264.7): 72%
- Activity [11]: Active
